ChEMBL document CHEMBL1134945, “Synthesis and structure-activity relationships of aminoalkylazetidines as ORL1 receptor ligands” (Bioorg Med Chem Lett, 2002)

Legend:
Mu-type opioid receptor = Mu-type opioid receptor (Homo sapiens, UniProt P35372); test: Binding affinity at human opioid receptor mu 1 was determined by using [3H]diprenorphine radioligand in CHO cell membranes at a concentration of 0.12 nM
Procedure, shortened: (§1)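 Ki from competition binding with [3H]diprenorphine on membranes of CHO cells expressing the respective human opioid receptor; means of 2–3 independent determinations.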

Nociceptin receptor [1] = biological target: T1, Nociceptin receptor (Homo sapiens, UniProt P41146); test: Binding affinity at human ORL1 receptor was determined by using [125I]nociceptin radioligand in Chinese hamster ovary (CHO) cell membranes at a concentration of 23 pM
Procedure, shortened: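 Competition binding against [125I]Nociceptin on membranes of CHO cells expressing human ORL1; Ki derived; means of 2–3 independent determinations.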

[2] = biological target: Kappa-type opioid receptor (Homo sapiens, UniProt P41145); test: Binding affinity at human opioid receptor kappa 1 was determined by using [3H]diprenorphine radioligand in CHO cell membranes at a concentration of 0.31 nM; procedure, shortened: as §1
Nociceptin receptor [3] = biological target: T1, Nociceptin receptor; test: Functional [35S]GTP-gamma-S, binding for human ORL1 receptor carried out in CHO cell membranes.; type: cell-based; details: filed as agonist
Procedure, shortened: (§2)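 [35S]GTPγS binding on membranes of CHO cells expressing human ORL1, 1 h incubation before assay start. Agonist: raises [35S]GTPγS binding. Antagonist: no effect on basal binding but blocks the Nociceptin-induced rise.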

[4] = biological target: T2, Delta-type opioid receptor (Homo sapiens, UniProt P41143); test: Binding affinity at human opioid receptor delta 1 was determined by using [3H]diprenorphine radioligand in CHO cell membranes at a concentration of 0.8 nM; procedure, shortened: as §1
Nociceptin receptor [5] = biological target: T1, Nociceptin receptor; test: Concentration of compound that inhibits the binding of human ORL1 receptor in CHO cell membranes in the presence of [125I]nociceptin radioligand at a concentration of 10 uM
Nociceptin receptor [6] = biological target: T1, Nociceptin receptor; test: Compound was evaluated for functional [35S]GTP-gamma-S, binding for human ORL1 receptor carried out in CHO cell membranes; Compound acts as Antagonist; type: cell-based; details: filed as antagonist; procedure, shortened: as §2
[7] = biological target: T2, Delta-type opioid receptor; test: Binding affinity at human Opioid receptor delta 1 was determined by using [3H]diprenorphine radioligand in CHO cell membranes at a concentration of 0.8 nM; procedure, shortened: as §1
Nociceptin receptor [8] = biological target: T1, Nociceptin receptor; test: Compound was evaluated for functional [35S]GTP-gamma-S, binding for human ORL1 receptor carried out in CHO cell membranes; Compound acts as Agonist; type: cell-based; details: filed as agonist; procedure, shortened: as §2

T1 sequence (P41146 whole entry): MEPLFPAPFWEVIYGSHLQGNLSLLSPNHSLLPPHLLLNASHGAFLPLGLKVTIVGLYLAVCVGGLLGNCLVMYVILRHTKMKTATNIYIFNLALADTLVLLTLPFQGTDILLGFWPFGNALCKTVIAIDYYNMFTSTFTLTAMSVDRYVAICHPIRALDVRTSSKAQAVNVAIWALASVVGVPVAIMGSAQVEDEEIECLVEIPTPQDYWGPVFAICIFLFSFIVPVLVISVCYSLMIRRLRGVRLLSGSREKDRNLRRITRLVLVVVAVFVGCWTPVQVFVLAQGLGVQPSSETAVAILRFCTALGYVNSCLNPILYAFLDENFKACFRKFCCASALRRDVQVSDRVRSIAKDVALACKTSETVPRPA
T2 sequence (P41143 whole entry): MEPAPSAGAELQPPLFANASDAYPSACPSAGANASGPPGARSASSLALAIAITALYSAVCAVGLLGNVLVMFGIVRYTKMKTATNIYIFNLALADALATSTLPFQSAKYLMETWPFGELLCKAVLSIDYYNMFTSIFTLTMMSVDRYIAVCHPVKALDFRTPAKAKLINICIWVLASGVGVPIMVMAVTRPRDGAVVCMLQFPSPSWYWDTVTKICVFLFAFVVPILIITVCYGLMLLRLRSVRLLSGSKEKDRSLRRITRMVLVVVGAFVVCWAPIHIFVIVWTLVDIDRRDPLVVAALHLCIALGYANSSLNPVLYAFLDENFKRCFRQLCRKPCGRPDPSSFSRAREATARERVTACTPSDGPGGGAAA
Chain of Kappa-type opioid receptor (P41145 whole entry): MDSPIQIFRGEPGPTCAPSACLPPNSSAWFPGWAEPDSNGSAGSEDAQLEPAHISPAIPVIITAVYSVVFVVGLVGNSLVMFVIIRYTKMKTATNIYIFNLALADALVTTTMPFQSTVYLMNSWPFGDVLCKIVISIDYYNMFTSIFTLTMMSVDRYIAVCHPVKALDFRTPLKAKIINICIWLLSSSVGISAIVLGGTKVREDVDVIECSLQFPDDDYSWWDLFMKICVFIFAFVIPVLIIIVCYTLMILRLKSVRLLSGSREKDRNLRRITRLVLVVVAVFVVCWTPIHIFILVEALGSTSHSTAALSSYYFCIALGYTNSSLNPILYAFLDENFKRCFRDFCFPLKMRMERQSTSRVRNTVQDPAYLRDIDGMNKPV
Chain of Mu-type opioid receptor (P35372 whole entry): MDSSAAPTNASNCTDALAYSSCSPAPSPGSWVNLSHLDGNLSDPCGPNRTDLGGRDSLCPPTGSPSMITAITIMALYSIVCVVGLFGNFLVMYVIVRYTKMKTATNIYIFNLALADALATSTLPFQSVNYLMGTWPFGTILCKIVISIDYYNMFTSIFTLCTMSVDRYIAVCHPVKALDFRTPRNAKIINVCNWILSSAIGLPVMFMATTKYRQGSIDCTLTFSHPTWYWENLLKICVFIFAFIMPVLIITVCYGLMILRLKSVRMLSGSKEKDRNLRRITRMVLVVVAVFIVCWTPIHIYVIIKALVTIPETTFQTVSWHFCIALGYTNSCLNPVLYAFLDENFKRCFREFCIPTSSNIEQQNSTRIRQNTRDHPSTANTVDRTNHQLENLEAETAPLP

SMILES | Ki (Mu-type opioid receptor) [nM] | Ki (Nociceptin receptor [1]) [nM] | Ki [2] [nM] | Activity (Nociceptin receptor [3]) | Ki [4] [nM] | inhibition (Nociceptin receptor [5]) [%] | Activity (Nociceptin receptor [6]) | Ki [7] [nM] | Activity (Nociceptin receptor [8])
N[C@@H](c1cccc(C(F)(F)F)c1)[C@@H]1CCN1C(c1ccccc1)c1ccccc1 (stereo in doubt; (+\-)-1) [listing 1 of 2 here] | – | – | – | Agonist | – | – | – | – | –
COc1cccc([C@H](N)[C@@H]2CCN2C(c2ccccc2)c2ccccc2)c1 | – | – | – | – | – | 45 | – | – | –
N[C@@H](c1cccc(F)c1)[C@@H]1CCN1C(c1ccccc1)c1ccccc1 | 1770 | 191 | 997 | Agonist | 2920 | – | – | – | –
CCCCCC(c1ccccc1)N1CC[C@H]1[C@@H](N)c1cccc(Cl)c1 (stereo not given in full) | 2150 | 772 | 3910 | – | 7580 | – | – | – | –
Cc1cccc([C@H](N)[C@@H]2CCN2C(c2ccccc2)c2ccccc2)c1 | – | – | – | – | – | 3 | – | – | –
N[C@@H](c1cc(F)cc(F)c1)[C@@H]1CCN1C(c1ccccc1)c1ccccc1 | 4250 | 105 | 4010 | Agonist | 9530 | – | – | – | –
CCCCCC(c1ccccc1)N1CC[C@H]1[C@H](N)c1cccc(Cl)c1 (stereo not given in full) | 1940 | 34 | 2990 | – | 5960 | – | – | – | –
N[C@@H](c1cccc(C(F)(F)F)c1)[C@@H]1CCN1C(c1ccccc1)c1ccccc1 (stereo in doubt; (+)-1a) [listing 1 of 2 here] | – | – | – | Agonist | – | – | – | – | –
CCC(c1ccccc1)N1CC[C@H]1[C@H](N)c1cccc(Cl)c1 (stereo not given in full) | 7220 | 94 | 7720 | Agonist | 22400 | – | – | – | –
N[C@H](c1cccc(C(F)(F)F)c1)[C@H]1CCN1C(c1ccccc1)c1ccccc1 | 516 | 14 | 641 | Agonist | 3310 | – | – | – | –
CCCCC(c1cc(F)cc(F)c1)N1CC[C@H]1[C@@H](N)c1cccc(Cl)c1 (stereo not given in full) | 5550 | 347 | 6490 | – | 9370 | – | – | – | –
CCCCC(c1cccc(F)c1)N1CC[C@H]1[C@@H](N)c1cccc(Cl)c1 (stereo not given in full) | 4700 | 680 | 4120 | – | 12300 | – | – | – | –
CCCCC(c1ccccc1)N1CC[C@H]1[C@@H](N)c1cccc(Cl)c1 (stereo not given in full) | 2250 | 745 | 3680 | – | 8820 | – | – | – | –
CCC(c1ccccc1)N1CC[C@H]1[C@@H](N)c1cccc(Cl)c1 (stereo not given in full) | 8070 | 570 | 13100 | – | 22400 | – | – | – | –
N[C@@H](c1ccc(Oc2ccccc2)cc1)[C@@H]1CCN1C(c1ccccc1)c1ccccc1 | 5400 | 7220 | 2770 | – | 7720 | – | – | – | –
N[C@@H](c1cccc(C(F)(F)F)c1)[C@@H]1CCN1C(c1ccccc1)c1ccccc1 (stereo in doubt; (+\-)-1) [listing 2 of 2 here] | 1970 | 31 | 1630 | – | 6090 | – | – | – | –
N[C@@H](c1cccc(C(F)(F)F)c1)[C@@H]1CCN1C(c1ccccc1)c1ccccc1 (stereo in doubt; (+)-1a) [listing 2 of 2 here] | 6090 | 236 | 3570 | – | 11000 | – | – | – | –
CCCC(c1ccccc1)N1CC[C@H]1[C@H](N)c1cccc(Cl)c1 (stereo not given in full) | 6020 | 79 | 7170 | Agonist | 16500 | – | – | – | –
CCCCCCC(c1ccccc1)N1CC[C@H]1[C@@H](N)c1cccc(Cl)c1 (stereo not given in full) | 1590 | 1020 | 1940 | – | 4980 | – | – | – | –
CCCCC(CCCC)N1CC[C@H]1[C@@H](N)c1cccc(Cl)c1 | 9670 | 1340 | 4260 | – | 31800 | – | – | – | –
CCCCCCC(c1ccccc1)N1CC[C@H]1[C@H](N)c1cccc(Cl)c1 (stereo not given in full) | 1490 | 185 | 2860 | – | – | – | Antagonist | 3910 | –
CCCCC(c1cc(F)cc(F)c1)N1CC[C@H]1[C@H](N)c1cccc(Cl)c1 (stereo not given in full) | 3980 | 49 | 4220 | – | 11200 | – | – | – | Agonist
CC(c1ccccc1)N1CC[C@H]1[C@@H](N)c1cccc(Cl)c1 (stereo not given in full) | 10600 | 1060 | 4100 | – | 39100 | – | – | – | –
CCCC(c1ccccc1)N1CC[C@H]1[C@@H](N)c1cccc(Cl)c1 (stereo not given in full) | 4130 | 367 | 2940 | – | 10100 | – | – | – | –
CCCCC(c1cccc(F)c1)N1CC[C@H]1[C@H](N)c1cccc(Cl)c1 (stereo not given in full) | 1600 | 26 | 2130 | Agonist | 8710 | – | – | – | –
CCCCC(c1ccccc1)N1CC[C@H]1[C@H](N)c1cccc(Cl)c1 (stereo not given in full) | 1810 | 30 | 3430 | Agonist | 8050 | – | – | – | –

The remaining lines, values ahead:

Ki (Mu-type opioid receptor) [nM] | Ki (Nociceptin receptor [1]) [nM] | Ki [2] [nM] | Activity (Nociceptin receptor [3]) | Ki [4] [nM] | inhibition (Nociceptin receptor [5]) [%] | Activity (Nociceptin receptor [6]) | Ki [7] [nM] | Activity (Nociceptin receptor [8]) | SMILES
7160 | 420 | 6040 | Agonist | 2710 | – | – | – | – | N[C@H](c1cccc(Cl)c1)[C@@H]1CCN1C(c1cccc(Cl)c1)c1cccc(Cl)c1
4320 | 64 | 3530 | Agonist | 4790 | – | – | – | – | N[C@H](c1cccc(Cl)c1)[C@@H]1CCN1C(c1cccc(F)c1)c1cccc(F)c1
801 | 1140 | 1840 | – | 5010 | – | – | – | – | Cc1ccc(C(c2ccc(C)cc2)N2CC[C@H]2[C@H](N)c2cccc(Cl)c2)cc1
152 | 58 | 150 | Agonist | 634 | – | – | – | – | Cc1ccc([C@H](N)[C@@H]2CCN2C(c2ccccc2)c2ccccc2)cc1F
865 | 198 | 1340 | – | 2920 | – | – | – | – | COc1ccc([C@H](N)[C@@H]2CCN2C(c2ccccc2)c2ccccc2)cc1
2500 | 2530 | 1480 | – | 4990 | – | – | – | – | N[C@H](c1cccc(Cl)c1)[C@@H]1CCN1C(c1ccc(Br)cc1)c1ccc(Br)cc1
2180 | 684 | 2240 | – | 7430 | – | – | – | – | N[C@H](c1cccc(Cl)c1)[C@@H]1CCN1C(c1ccc(F)cc1)c1ccc(F)cc1
3450 | 3220 | 3250 | – | 5010 | – | – | – | – | N[C@H](c1cccc(Cl)c1)[C@@H]1CCN1C(c1ccc(Cl)cc1)c1ccc(Cl)cc1
488 | 94 | 660 | – | 1860 | – | – | – | – | Cc1ccc([C@H](N)[C@@H]2CCN2C(c2ccccc2)c2ccccc2)cc1
586 | 152 | 607 | Agonist | 1440 | – | – | – | – | N[C@@H](c1ccc(Cl)cc1)[C@@H]1CCN1C(c1ccccc1)c1ccccc1
– | 2590 | – | – | – | – | – | – | – | N[C@H](c1cccc(Cl)c1)[C@@H]1CCN1C(c1cccc(C(F)(F)F)c1)c1cccc(C(F)(F)F)c1
1650 | 37 | 1230 | – | 8340 | – | – | – | – | N[C@@H](c1cccc(Cl)c1)[C@@H]1CCN1C(c1ccccc1)c1ccccc1
